Drawing on ChEMBL document CHEMBL1141720, “A study of the structure-activity relationship of GABA(A)-benzodiazepine receptor bivalent ligands by conformational analysis with low temperature NMR and X-ray analysis” (Bioorg Med Chem, 2008), this text covers Ki for six molecules.

SMILES strings stand for the structures.

Holding throughout (format): cell-based
For test [1], the target named is GABA A receptor alpha-4/beta-3/gamma-2 (Homo sapiens, UniProt P18507+P28472+P48169). Description: Displacement of [3H]flunitrazepam from human recombinant GABAA alpha-4-beta-3-gamma-2 receptor expressed in HEK293 cells. In short, it runs like this: (§1)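 Membranes from the receptor-expressing cells were harvested in hypotonic 50 mM Tris-acetate, pH 7.4 at 4°C. They were incubated with [3H]flunitrazepam in 0.5 mL for 1 h at 4°C. Nonspecific binding was taken with 100 μM diazepam. Reactions were filtered onto 0.3% polyethyleneimine-treated GF/C filters, washed three times with ice-cold buffer, and counted by liquid scintillation. Protein was measured by Bio-Rad assay against a BSA standard.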
A general note: Displacement assays read how much labelled ligand stays bound in the presence of the test substance.

Test [2] concerns the target T1, GABA-A receptor; alpha-5/beta-3/gamma-2 (Homo sapiens, UniProt P18507+P28472+P31644).
T1 sequence (P18507 whole entry): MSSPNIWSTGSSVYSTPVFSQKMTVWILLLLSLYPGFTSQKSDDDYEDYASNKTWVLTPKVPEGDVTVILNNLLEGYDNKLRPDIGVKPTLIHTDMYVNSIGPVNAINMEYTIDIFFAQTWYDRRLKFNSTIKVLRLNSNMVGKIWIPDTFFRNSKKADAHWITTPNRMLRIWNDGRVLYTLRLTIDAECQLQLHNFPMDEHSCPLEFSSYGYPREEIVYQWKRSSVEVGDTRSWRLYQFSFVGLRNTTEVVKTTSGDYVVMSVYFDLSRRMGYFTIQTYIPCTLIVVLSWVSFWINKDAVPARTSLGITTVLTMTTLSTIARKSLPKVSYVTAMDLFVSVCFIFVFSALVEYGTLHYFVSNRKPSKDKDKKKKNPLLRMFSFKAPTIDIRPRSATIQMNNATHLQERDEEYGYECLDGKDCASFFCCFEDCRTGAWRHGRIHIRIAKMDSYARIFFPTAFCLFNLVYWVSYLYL
T1 sequence (P28472 whole entry): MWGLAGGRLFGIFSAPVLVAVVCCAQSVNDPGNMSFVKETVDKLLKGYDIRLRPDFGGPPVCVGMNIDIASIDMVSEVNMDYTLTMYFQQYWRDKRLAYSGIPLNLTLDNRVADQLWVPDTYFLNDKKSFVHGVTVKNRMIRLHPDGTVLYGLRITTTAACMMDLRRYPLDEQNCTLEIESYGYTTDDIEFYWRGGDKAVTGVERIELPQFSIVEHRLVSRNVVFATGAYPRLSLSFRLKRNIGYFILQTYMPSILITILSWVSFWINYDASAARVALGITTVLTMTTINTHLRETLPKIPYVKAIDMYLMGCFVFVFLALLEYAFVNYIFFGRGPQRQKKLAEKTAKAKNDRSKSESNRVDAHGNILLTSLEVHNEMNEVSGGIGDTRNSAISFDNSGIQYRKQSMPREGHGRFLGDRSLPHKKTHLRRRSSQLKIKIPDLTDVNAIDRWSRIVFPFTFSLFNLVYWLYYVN
T1 sequence (P31644 whole entry): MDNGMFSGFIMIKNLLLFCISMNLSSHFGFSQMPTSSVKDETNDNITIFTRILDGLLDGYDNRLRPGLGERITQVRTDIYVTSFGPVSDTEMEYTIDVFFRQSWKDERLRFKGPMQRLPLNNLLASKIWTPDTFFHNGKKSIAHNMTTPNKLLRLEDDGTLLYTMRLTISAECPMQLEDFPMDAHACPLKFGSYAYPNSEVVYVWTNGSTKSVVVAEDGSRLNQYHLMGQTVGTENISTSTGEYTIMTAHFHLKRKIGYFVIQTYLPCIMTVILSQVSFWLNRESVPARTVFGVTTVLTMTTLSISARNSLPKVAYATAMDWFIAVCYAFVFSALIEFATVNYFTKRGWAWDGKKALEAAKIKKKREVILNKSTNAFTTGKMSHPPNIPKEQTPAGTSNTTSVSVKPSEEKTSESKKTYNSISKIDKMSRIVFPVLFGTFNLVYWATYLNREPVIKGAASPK
Description: Displacement of [3H]flunitrazepam from human recombinant GABAA alpha-5-beta-3-gamma-2 receptor expressed in HEK293 cells. In short, it runs like this: as §1

For test [3], the target named is T2, GABA-A receptor; alpha-1/beta-3/gamma-2 (Homo sapiens, UniProt P14867+P18507+P28472).
T2 sequence (P14867 whole entry): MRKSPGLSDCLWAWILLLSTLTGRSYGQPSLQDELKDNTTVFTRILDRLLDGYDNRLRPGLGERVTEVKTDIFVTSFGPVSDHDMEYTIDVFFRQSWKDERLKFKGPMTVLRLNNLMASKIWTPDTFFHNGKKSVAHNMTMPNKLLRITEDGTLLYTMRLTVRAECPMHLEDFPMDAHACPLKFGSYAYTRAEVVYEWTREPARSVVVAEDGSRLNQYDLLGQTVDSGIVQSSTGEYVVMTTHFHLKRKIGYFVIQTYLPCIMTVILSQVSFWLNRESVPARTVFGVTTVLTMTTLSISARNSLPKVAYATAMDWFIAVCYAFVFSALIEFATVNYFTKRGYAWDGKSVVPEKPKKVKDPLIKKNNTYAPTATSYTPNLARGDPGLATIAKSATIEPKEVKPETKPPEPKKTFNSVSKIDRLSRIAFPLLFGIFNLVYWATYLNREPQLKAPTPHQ
T2 sequence (P18507 whole entry): T1 sequence (P18507 whole entry)
T2 sequence (P28472 whole entry): T1 sequence (P28472 whole entry)
Description: Displacement of [3H]flunitrazepam from human recombinant GABAA alpha-1-beta-3-gamma-2 receptor expressed in HEK293 cells. In short, it runs like this: as §1

In test [4] the target is GABA-A receptor; alpha-6/beta-3/gamma-2 (Homo sapiens, UniProt P18507+P28472+Q16445). Description: Displacement of [3H]flunitrazepam from human recombinant GABAA alpha-6-beta-3-gamma-2 receptor expressed in HEK293 cells. In short, it runs like this: as §1
The target of test [5] is T3, GABA-A receptor; alpha-2/beta-3/gamma-2 (Homo sapiens, UniProt P18507+P28472+P47869).
T3 sequence (P18507 whole entry): T1 sequence (P18507 whole entry)
T3 sequence (P28472 whole entry): T1 sequence (P28472 whole entry)
T3 sequence (P47869 whole entry): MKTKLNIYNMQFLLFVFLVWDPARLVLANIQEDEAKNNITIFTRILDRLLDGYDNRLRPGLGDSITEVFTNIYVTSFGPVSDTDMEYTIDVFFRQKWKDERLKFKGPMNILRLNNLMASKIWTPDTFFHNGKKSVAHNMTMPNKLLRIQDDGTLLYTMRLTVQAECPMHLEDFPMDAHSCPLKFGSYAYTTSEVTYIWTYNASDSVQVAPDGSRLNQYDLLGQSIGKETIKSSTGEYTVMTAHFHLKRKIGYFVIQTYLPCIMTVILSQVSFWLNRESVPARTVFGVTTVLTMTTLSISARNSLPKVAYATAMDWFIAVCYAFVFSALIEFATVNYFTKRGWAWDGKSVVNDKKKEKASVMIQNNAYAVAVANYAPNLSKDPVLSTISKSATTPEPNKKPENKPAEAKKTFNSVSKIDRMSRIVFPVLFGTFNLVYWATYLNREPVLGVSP
Description: Displacement of [3H]flunitrazepam from human recombinant GABAA alpha-2-beta-3-gamma-2 receptor expressed in HEK293 cells. In short, it runs like this:
as §1

Test [6] concerns the target T4, Gamma-aminobutyric acid receptor subunit alpha-3 (Homo sapiens, UniProt P18507+P28472+P34903).
T4 sequence (P34903 whole entry): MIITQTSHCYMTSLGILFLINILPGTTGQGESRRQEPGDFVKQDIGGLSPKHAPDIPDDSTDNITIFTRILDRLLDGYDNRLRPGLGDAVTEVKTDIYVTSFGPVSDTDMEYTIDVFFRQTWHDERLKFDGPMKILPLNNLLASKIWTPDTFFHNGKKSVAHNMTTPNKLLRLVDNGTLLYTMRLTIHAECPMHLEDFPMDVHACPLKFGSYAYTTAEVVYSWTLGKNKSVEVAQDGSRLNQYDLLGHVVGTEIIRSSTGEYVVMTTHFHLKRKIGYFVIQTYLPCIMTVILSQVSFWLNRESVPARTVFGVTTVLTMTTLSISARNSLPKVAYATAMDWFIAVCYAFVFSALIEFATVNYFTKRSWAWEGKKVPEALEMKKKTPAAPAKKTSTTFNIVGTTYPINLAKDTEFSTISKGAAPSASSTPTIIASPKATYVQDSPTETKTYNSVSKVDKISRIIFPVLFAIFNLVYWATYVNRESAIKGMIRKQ
Description: Displacement of [3H]flunitrazepam from human recombinant GABAA alpha-3-beta-3-gamma-2 receptor expressed in HEK293 cells. In short, it runs like this: as §1

Sequence of GABA-A receptor; alpha-6/beta-3/gamma-2 (Q16445 whole entry, one chain of several): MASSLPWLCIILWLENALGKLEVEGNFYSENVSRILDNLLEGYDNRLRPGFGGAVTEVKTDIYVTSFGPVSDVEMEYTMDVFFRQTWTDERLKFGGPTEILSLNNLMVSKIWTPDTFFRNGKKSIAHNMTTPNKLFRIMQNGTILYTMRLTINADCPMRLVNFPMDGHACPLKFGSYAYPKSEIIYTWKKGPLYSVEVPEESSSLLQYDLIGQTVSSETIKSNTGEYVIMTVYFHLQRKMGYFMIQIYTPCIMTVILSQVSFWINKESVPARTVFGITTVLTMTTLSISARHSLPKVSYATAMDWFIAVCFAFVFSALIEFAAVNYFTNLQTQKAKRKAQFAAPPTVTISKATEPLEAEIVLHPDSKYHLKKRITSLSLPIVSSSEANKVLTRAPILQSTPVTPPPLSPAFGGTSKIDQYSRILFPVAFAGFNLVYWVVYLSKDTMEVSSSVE
Sequence of GABA A receptor alpha-4/beta-3/gamma-2 (P48169 whole entry, one chain of several): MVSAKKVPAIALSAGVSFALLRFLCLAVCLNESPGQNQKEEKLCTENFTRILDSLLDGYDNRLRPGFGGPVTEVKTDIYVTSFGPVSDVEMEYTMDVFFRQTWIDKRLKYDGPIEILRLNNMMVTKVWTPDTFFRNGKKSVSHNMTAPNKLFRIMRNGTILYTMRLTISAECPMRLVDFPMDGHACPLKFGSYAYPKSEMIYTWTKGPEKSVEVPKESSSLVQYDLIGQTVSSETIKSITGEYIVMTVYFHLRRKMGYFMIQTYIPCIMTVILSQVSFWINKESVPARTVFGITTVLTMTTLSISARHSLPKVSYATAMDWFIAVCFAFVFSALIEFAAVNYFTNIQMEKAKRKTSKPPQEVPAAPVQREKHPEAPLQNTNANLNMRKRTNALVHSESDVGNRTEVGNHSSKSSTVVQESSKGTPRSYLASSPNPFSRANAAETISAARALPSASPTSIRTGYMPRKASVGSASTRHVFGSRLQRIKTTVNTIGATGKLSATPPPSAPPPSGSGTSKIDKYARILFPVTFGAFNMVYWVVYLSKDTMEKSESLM

What is called Ki is the equilibrium dissociation constant of an inhibitor or competing ligand from its target. Take `C#Cc1ccc2c(c1)C(=O)N(C)Cc1c(C(=O)OCC)ncn1-2`: the inhibition constant (Ki) in test [1] was found to be 5.3 nM.

Take `CCc1ccc2c(c1)C(=O)N(C)Cc1c(C(=O)OCCCOC(=O)c3ncn4c3CN(C)C(=O)c3cc(CC)ccc3-4)ncn1-2`: the Ki in test [2] amounted to 101 nM; in test [3], 1850 nM; in test [4], 5000 nM; in test [5], 4700 nM; in test [6], 8550 nM.

In the case of `C#Cc1ccc2c(c1)C(=O)N(C)Cc1c(C(=O)OCCCCCOC(=O)c3ncn4c3CN(C)C(=O)c3cc(C#C)ccc3-4)ncn1-2`, the Ki was 5.4 nM in test [2]; 231 nM in test [3]; 54.2 nM in test [4]; 661 nM in test [5]; 2670 nM in test [6].

Turning to `C#Cc1ccc2c(c1)C(c1ccccc1)=NCc1c(C(=O)OCCOCCOC(=O)c3ncn4c3CN=C(c3ccccc3)c3cc(C#C)ccc3-4)ncn1-2`, the Ki in test [2] amounted to 5000 nM; in test [3], 460 nM; in test [4] it was 5000 nM; in test [5], 5000 nM.

Consider `C#Cc1ccc2c(c1)C(=O)N(C)Cc1c(C(=O)OCOCOC(=O)c3ncn4c3CN(C)C(=O)c3cc(C#C)ccc3-4)ncn1-2`, for which the Ki was 76.1 nM in test [2], 3800 nM in test [3], 2690 nM in test [5] and 1860 nM in test [6].

Turning to `C#Cc1ccc2c(c1)C(c1ccccc1)=NCc1c(C(=O)OCCCOC(=O)c3ncn4c3CN=C(c3ccccc3)c3cc(C#C)ccc3-4)ncn1-2`, the Ki in test [2] was 194 nM; in test [1], more than 5000 nM; in test [3], 236 nM; in test [4], more than 5000 nM; in test [5] it was 7.4 nM; in test [6], 272 nM.
